Values after ≈ are worked out from the molar mass of the structure shown.
Columns and labels:
Aspergillus flavus = assay: Antifungal activity against Aspergillus flavus after 72 to 96 hrs by two fold serial dilution technique; type: functional
Procedure, shortened: (§1)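 Twofold serial dilution in Sabouraud's dextrose broth. Compounds were taken up in DMSO as 1 mg/ml stocks, and 0.2 ml of stock was added to 1.8 ml of seeded broth for the first dilution, giving six dilutions. Seeded broth came from 24 h to 7-day Sabouraud's agar slant cultures, with a final inoculum of 1.1–1.5 × 10² cfu/ml. Tubes were incubated at 28 ± 1 °C for 72–96 h, and MIC was read visually. Broth-only and solvent controls were included.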

Mucor = assay: Antifungal activity against Mucor after 72 to 96 hrs by two fold serial dilution technique; type: functional; procedure, shortened: as §1
Staphylococcus aureus = assay: Antibacterial activity against Staphylococcus aureus after 24 hrs by two fold serial dilution technique; type: functional
Procedure, shortened: (§2)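 Twofold serial broth dilution in nutrient broth. Compounds were taken up in DMSO as 1 mg/ml stocks, and 0.2 ml of stock was added to 1.8 ml of seeded broth for the first dilution, giving six dilutions in all. Seeded broth came from 24 h nutrient agar cultures, with a final inoculum of 10⁵ cfu/ml at pH 7.4 ± 0.2. Tubes were incubated at 37 ± 1 °C, and MIC was read visually after 24 h. Broth-only and solvent controls were included.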

Candida albicans = assay: Antifungal activity against Candida albicans after 72 to 96 hrs by two fold serial dilution technique; type: functional; procedure, shortened: as §1
Escherichia coli = assay: Antibacterial activity against Escherichia coli after 24 hrs by two fold serial dilution technique; type: functional; procedure, shortened: as §2
Rhizopus = assay: Antifungal activity against Rhizopus after 72 to 96 hrs by two fold serial dilution technique; type: functional; procedure, shortened: as §1
Klebsiella pneumoniae = assay: Antibacterial activity against Klebsiella pneumoniae after 24 hrs by two fold serial dilution technique; type: functional; procedure, shortened: as §2
Salmonella typhi = assay: Antibacterial activity against Salmonella typhi after 24 hrs by two fold serial dilution technique; type: functional, Salmonella enterica subsp. enterica serovar Typhi; details: Salmonella enterica
Procedure, shortened: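 Twofold serial broth dilution in nutrient broth. Compounds dissolved in DMSO as 1 mg/ml stocks; 0.2 ml added to 1.8 ml seeded broth, then serially diluted to six dilutions. Inoculum from 24 h nutrient agar cultures, final 10⁵ cfu/ml, pH 7.4 ± 0.2. Incubated at 37 ± 1 °C; MIC read visually at 24 h. Seeded-broth and solvent controls; ciprofloxacin standard.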

Pseudomonas aeruginosa = assay: Antibacterial activity against Pseudomonas aeruginosa after 24 hrs by two fold serial dilution technique; type: functional; procedure, shortened: as §2

| SMILES | MIC (Aspergillus flavus) | MIC (Mucor) | MIC (Staphylococcus aureus) | MIC (Candida albicans) | MIC (Escherichia coli) | MIC (Rhizopus) | MIC (Klebsiella pneumoniae) | MIC (Salmonella typhi) | MIC (Pseudomonas aeruginosa) |
| --- | --- | --- | --- | --- | --- | --- | --- | --- | --- |
| CC1=C(C(=O)OC(C)C)C(c2ccccc2)NC(=S)N1 (stereo not drawn) | 100 µg/mL (≈ 344 µM) | 50 µg/mL (≈ 172 µM) | 50 µg/mL (≈ 172 µM) | 50 µg/mL (≈ 172 µM) | 200 µg/mL (≈ 689 µM) | 100 µg/mL (≈ 344 µM) | 100 µg/mL (≈ 344 µM) | 100 µg/mL (≈ 344 µM) | 50 µg/mL (≈ 172 µM) |
| CC1=C(C(=O)OC(C)C)C(c2ccccc2)NC(=O)N1 (stereo not drawn) | – | 200 µg/mL (≈ 729 µM) | 200 µg/mL (≈ 729 µM) | 100 µg/mL (≈ 365 µM) | 200 µg/mL (≈ 729 µM) | 200 µg/mL (≈ 729 µM) | 200 µg/mL (≈ 729 µM) | 200 µg/mL (≈ 729 µM) | 100 µg/mL (≈ 365 µM) |
| COc1ccc(C2NC(=O)NC(C)=C2C(=O)OC(C)C)cc1 (stereo not drawn) | 100 µg/mL (≈ 329 µM) | 50 µg/mL (≈ 164 µM) | 50 µg/mL (≈ 164 µM) | 50 µg/mL (≈ 164 µM) | 100 µg/mL (≈ 329 µM) | 50 µg/mL (≈ 164 µM) | 100 µg/mL (≈ 329 µM) | 50 µg/mL (≈ 164 µM) | 50 µg/mL (≈ 164 µM) |
| CC1=C(C(=O)OC(C)C)C(c2ccc(C)cc2)NC(=O)N1 (stereo not drawn) | 200 µg/mL (≈ 694 µM) | 50 µg/mL (≈ 173 µM) | 100 µg/mL (≈ 347 µM) | 50 µg/mL (≈ 173 µM) | 100 µg/mL (≈ 347 µM) | 50 µg/mL (≈ 173 µM) | 100 µg/mL (≈ 347 µM) | 100 µg/mL (≈ 347 µM) | 50 µg/mL (≈ 173 µM) |
| CC1=C(C(=O)OC(C)C)C(c2ccc(F)cc2)NC(=O)N1 (stereo not drawn) | 25 µg/mL (≈ 85.5 µM) | 25 µg/mL (≈ 85.5 µM) | 12.5 µg/mL (≈ 42.8 µM) | 12.5 µg/mL (≈ 42.8 µM) | 25 µg/mL (≈ 85.5 µM) | 12.5 µg/mL (≈ 42.8 µM) | 25 µg/mL (≈ 85.5 µM) | 12.5 µg/mL (≈ 42.8 µM) | 12.5 µg/mL (≈ 42.8 µM) |
| CC1=C(C(=O)OC(C)C)C(c2ccc(Cl)cc2)NC(=O)N1 (stereo not drawn) | 100 µg/mL (≈ 324 µM) | 50 µg/mL (≈ 162 µM) | 25 µg/mL (≈ 81 µM) | 25 µg/mL (≈ 81 µM) | 50 µg/mL (≈ 162 µM) | 25 µg/mL (≈ 81 µM) | 50 µg/mL (≈ 162 µM) | 25 µg/mL (≈ 81 µM) | 25 µg/mL (≈ 81 µM) |
| CC1=C(C(=O)OC(C)C)C(c2ccc([N+](=O)[O-])cc2)NC(=O)N1 (stereo not drawn) | 25 µg/mL (≈ 78.3 µM) | 12.5 µg/mL (≈ 39.1 µM) | 12.5 µg/mL (≈ 39.1 µM) | 12.5 µg/mL (≈ 39.1 µM) | 12.5 µg/mL (≈ 39.1 µM) | 12.5 µg/mL (≈ 39.1 µM) | 12.5 µg/mL (≈ 39.1 µM) | 12.5 µg/mL (≈ 39.1 µM) | 12.5 µg/mL (≈ 39.1 µM) |
| CC1=C(C(=O)OC(C)C)C(c2ccccc2Cl)NC(=O)N1 (stereo not drawn) | 100 µg/mL (≈ 324 µM) | 50 µg/mL (≈ 162 µM) | 25 µg/mL (≈ 81 µM) | 25 µg/mL (≈ 81 µM) | 50 µg/mL (≈ 162 µM) | 50 µg/mL (≈ 162 µM) | 50 µg/mL (≈ 162 µM) | 25 µg/mL (≈ 81 µM) | 25 µg/mL (≈ 81 µM) |
| C[C@@H]1[C@H](O)[C@@H](C)/C=C/C=C/C=C/C=C/C=C/C=C/C=C/[C@H](O[C@@H]2O[C@H](C)[C@@H](O)[C@H](N)[C@@H]2O)C[C@@H]2O[C@](O)(C[C@@H](O)C[C@@H](O)[C@H](O)CC[C@@H](O)C[C@@H](O)CC(=O)O[C@H]1C)C[C@H](O)[C@H]2C(=O)O [AMPHOTERICIN B] | 50 µg/mL (≈ 54.1 µM) | 50 µg/mL (≈ 54.1 µM) | – | 25 µg/mL (≈ 27.1 µM) | – | 25 µg/mL (≈ 27.1 µM) | – | – | – |
| O=C(O)c1cn(C2CC2)c2cc(N3CCNCC3)c(F)cc2c1=O [CIPROFLOXACIN] | – | – | – | – | 25 µg/mL (≈ 75.4 µM) | – | 25 µg/mL (≈ 75.4 µM) | 50 µg/mL (≈ 151 µM) | – |

Reference: ChEMBL document CHEMBL1154591, “Synthesis and in vitro microbiological evaluation of novel 4-aryl-5-isopropoxycarbonyl-6-methyl-3,4-dihydropyrimidinones” (2010)
